Test results reported in ChEMBL document CHEMBL1139804, “In vitro affinities of various halogenated benzamide derivatives as potential radioligands for non-invasive quantification of D(2)-like dopamine receptors” (Bioorg Med Chem, 2007).

Legend:
D(1A) dopamine receptor = D(1A) dopamine receptor (Sus scrofa, UniProt P50130); assay: Displacement of [3H]SCH23990 from dopamine D1 receptor in pig striatal membrane; type: cell membranes, Striatum
D(4) dopamine receptor = biological target: T1, D(4) dopamine receptor (Homo sapiens, UniProt P21917); assay: Displacement of [3H]spiperone from dopamine D4.4 receptor in CHO cells; type: cell-based
T1 sequence (P21917 whole entry): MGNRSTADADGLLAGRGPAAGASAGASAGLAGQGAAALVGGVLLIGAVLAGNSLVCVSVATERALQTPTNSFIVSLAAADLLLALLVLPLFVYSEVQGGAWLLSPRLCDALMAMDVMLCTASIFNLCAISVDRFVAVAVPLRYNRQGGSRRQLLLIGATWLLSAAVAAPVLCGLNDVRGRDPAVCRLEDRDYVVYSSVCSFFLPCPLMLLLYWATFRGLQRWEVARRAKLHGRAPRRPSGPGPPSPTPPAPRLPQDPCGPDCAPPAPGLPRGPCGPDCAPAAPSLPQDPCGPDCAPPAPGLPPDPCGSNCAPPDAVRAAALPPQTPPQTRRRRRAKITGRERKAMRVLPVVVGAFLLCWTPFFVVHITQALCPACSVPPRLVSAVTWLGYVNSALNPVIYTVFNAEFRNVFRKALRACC
In short: (§1)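 Competition binding used membranes from stably transfected CHO cells expressing human D2long, D2short, D3 or D4.4 receptor, with [³H]spiperone at 0.1 nM final.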

D(2) dopamine receptor [1] = biological target: T2, D(2) dopamine receptor (Homo sapiens, UniProt P14416); assay: Displacement of [3H]spiperone from dopamine D2long receptor in CHO cells; type: cell-based; in short: as §1
[2] = Displacement of [3H]ketanserin from serotonin 5-HT2 receptor in pig cortical membrane
[3] = Lipophilicity, log D at pH 7.4; details: buffer
D(3) dopamine receptor = D(3) dopamine receptor (Homo sapiens, UniProt P35462); assay: Displacement of [3H]spiperone from dopamine D3 receptor in CHO cells; type: cell-based; in short: as §1
D(2) dopamine receptor [4] = biological target: T2, D(2) dopamine receptor; assay: Displacement of [3H]spiperone from dopamine D2short receptor in CHO cells; type: cell-based; in short: as §1
[5] = Displacement of [3H]prazosin from adrenergic-alpha-1 receptor in pig cortical membrane
[6] = Displacement of [3H]8HO-DPAT from serotonin 5-HT1A receptor in pig cortical membrane

Chain of D(3) dopamine receptor (P35462 whole entry): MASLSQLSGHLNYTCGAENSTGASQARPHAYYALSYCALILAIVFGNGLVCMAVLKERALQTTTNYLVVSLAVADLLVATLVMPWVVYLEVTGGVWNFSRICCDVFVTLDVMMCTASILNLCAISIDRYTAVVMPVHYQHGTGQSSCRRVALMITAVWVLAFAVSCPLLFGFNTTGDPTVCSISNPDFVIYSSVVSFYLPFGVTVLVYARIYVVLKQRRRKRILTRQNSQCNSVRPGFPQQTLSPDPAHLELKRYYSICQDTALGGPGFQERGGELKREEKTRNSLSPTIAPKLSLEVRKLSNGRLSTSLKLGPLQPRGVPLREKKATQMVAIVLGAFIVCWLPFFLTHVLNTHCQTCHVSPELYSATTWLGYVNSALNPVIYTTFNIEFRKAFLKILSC
Chain of D(1A) dopamine receptor (P50130 whole entry): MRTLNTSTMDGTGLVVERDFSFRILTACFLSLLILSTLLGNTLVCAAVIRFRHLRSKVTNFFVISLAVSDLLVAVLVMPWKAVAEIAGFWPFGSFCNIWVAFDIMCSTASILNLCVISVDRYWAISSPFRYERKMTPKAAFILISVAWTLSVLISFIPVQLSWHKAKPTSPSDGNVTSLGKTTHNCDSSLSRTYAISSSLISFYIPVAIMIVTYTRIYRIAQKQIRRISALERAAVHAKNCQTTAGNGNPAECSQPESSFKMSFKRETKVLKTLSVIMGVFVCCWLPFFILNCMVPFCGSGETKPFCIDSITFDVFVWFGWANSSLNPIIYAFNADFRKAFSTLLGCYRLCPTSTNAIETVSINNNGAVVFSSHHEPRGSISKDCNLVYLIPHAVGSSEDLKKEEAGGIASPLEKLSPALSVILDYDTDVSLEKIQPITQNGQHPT
T2 sequence (P14416 whole entry): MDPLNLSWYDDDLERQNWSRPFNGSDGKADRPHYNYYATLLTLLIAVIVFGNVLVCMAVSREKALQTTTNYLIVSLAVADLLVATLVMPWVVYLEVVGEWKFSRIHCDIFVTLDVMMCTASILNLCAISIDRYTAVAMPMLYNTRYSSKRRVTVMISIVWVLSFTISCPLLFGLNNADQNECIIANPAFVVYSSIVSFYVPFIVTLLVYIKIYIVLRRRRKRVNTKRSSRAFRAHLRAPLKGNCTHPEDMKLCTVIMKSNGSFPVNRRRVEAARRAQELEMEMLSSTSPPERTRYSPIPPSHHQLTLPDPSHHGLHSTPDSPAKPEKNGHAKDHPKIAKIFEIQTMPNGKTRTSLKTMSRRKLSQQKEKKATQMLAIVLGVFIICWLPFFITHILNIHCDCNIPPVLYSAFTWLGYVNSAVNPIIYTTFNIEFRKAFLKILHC

| Compound | Ki (D(1A) dopamine receptor) [nM] | Ki (D(4) dopamine receptor) [nM] | Ki (D(2) dopamine receptor [1]) [nM] | Ki [2] [nM] | logD [3] | Ki (D(3) dopamine receptor) [nM] | Ki (D(2) dopamine receptor [4]) [nM] | Ki [5] [nM] | Ki [6] [nM] |
| --- | --- | --- | --- | --- | --- | --- | --- | --- | --- |
| C=CCN1CCC[C@H]1CNC(=O)c1cc(I)cc(OC)c1OC | 18000 | 250 | 0.68 | 490 | 2.91 | 0.46 | 0.74 | 1100 | 150 |
| C=CCN1CCC[C@H]1CNC(=O)c1cc(CCCF)ccc1OC | 30000 | 3000 | 30 | 4500 | 2.63 | 33 | 30 | 1900 | 2300 |
| C=CCN1CCC[C@H]1CNC(=O)c1cc(CCCF)cc(OC)c1OC [FALLYPRIDE] | 18000 | 1300 | 2.2 | 3700 | 2.66 | – | 2.1 | 970 | 1100 |
| CCN1CCC[C@H]1CNC(=O)c1c(O)c(Cl)cc(Cl)c1OC [RACLOPRIDE] | 37000 | 3100 | – | 3500 | – | 15 | – | 3000 | 4400 |

Stronger by Ki (D(1A) dopamine receptor), values ahead:

| Ki (D(1A) dopamine receptor) [nM] | Ki (D(4) dopamine receptor) [nM] | Ki (D(2) dopamine receptor [1]) [nM] | Ki [2] [nM] | logD [3] | Ki (D(3) dopamine receptor) [nM] | Ki (D(2) dopamine receptor [4]) [nM] | Ki [5] [nM] | Ki [6] [nM] | Compound |
| --- | --- | --- | --- | --- | --- | --- | --- | --- | --- |
| 17000 | 1700 | 23 | 2100 | 2.71 | 22 | 27 | 2000 | 230 | C=CCN1CCC[C@H]1CNC(=O)c1cc(Br)ccc1OC |
| 13000 | 210 | 0.85 | 1100 | 2.83 | 0.6 | 0.88 | 1600 | 140 | C=CCN1CCC[C@H]1CNC(=O)c1cc(Br)cc(OC)c1OC |
| 13000 | 630 | 14 | 2400 | 2.81 | 11 | 15 | 2000 | 170 | C=CCN1CCC[C@H]1CNC(=O)c1cc(I)ccc1OC |
| 12000 | 570 | 4.2 | 2000 | 3.13 | 4.2 | 4.2 | 1900 | 1100 | CCN1CCC[C@H]1CNC(=O)c1c(OC)ccc(I)c1O [IOLOPRIDE] |
